Assay results from ChEMBL document CHEMBL3297742, “Tetrahydronaphthyridine and dihydronaphthyridinone ethers as positive allosteric modulators of the metabotropic glutamate receptor 5 (mGlu₅)” (J Med Chem, 2014).

How the values were obtained:
[1] = Fraction unbound in rat brain; format: ADME, tissue-based
In short: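 Fraction unbound measured by rat brain homogenate binding.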

Cytochrome P450 3A4 = Cytochrome P450 3A4 (Homo sapiens, UniProt P08684); experiment: Inhibition of CYP3A4 in human liver microsomes; format: ADME
Chain of Cytochrome P450 3A4 (P08684 whole entry): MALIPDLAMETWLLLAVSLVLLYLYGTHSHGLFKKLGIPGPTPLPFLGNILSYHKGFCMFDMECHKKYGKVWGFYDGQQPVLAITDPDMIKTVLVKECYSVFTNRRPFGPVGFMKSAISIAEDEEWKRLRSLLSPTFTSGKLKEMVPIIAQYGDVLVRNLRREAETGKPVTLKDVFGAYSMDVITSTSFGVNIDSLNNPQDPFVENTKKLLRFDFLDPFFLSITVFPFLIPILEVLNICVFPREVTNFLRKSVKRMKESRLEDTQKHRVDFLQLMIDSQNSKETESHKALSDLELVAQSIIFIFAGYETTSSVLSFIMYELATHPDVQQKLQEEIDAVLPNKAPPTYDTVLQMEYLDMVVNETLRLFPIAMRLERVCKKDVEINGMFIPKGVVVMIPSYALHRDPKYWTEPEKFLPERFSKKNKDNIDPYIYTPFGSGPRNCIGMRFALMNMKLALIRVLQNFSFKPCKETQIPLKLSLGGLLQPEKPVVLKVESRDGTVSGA
In short: (§1)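 CYP1A2, 2C9, 2D6 and 3A4 inhibition measured together in a cocktail assay with human liver microsomes and known probe substrates; IC50 determined.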

[2] = target: Metabotropic glutamate receptor 1 (Rattus norvegicus, UniProt P23385); experiment: Positive allosteric modulator activity at rat mGlu1 receptor expressed in HEK293 cells assessed as glutamate-induced calcium mobilization treated 140s prior to glutamate challenge by fluorescence assay; format: functional, cell-based
In short: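 HEK293 cells stably expressing rat mGlu1, 20000 cells/well, Fluo-4AM calcium flux. Vehicle or 10 µM compound (final) added, then a glutamate concentration–response curve 140 s later.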

[3] = Half life in rat at 1 mg/kg, iv and 10 mg/kg, po; format: ADME, organism-based; conditions: in vivo
In short: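 Rat pharmacokinetics with 1 mg/kg IV and 10 mg/kg PO dosing; oral arm given in 0.5% methyl cellulose (1 mg/mL, noncrossover) to male Sprague–Dawley rats.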

[4] = target: Metabotropic glutamate receptor 2 (Rattus norvegicus, UniProt P31421); experiment: Positive allosteric modulator activity at rat mGlu2 receptor expressed in HEK293 cells assessed as glutamate-induced GIRK channel-mediated thallium flux treated 140s prior to gluatamate challenge by fluorescence analysis; format: cell-based
Chain of Metabotropic glutamate receptor 2 (P31421 whole entry): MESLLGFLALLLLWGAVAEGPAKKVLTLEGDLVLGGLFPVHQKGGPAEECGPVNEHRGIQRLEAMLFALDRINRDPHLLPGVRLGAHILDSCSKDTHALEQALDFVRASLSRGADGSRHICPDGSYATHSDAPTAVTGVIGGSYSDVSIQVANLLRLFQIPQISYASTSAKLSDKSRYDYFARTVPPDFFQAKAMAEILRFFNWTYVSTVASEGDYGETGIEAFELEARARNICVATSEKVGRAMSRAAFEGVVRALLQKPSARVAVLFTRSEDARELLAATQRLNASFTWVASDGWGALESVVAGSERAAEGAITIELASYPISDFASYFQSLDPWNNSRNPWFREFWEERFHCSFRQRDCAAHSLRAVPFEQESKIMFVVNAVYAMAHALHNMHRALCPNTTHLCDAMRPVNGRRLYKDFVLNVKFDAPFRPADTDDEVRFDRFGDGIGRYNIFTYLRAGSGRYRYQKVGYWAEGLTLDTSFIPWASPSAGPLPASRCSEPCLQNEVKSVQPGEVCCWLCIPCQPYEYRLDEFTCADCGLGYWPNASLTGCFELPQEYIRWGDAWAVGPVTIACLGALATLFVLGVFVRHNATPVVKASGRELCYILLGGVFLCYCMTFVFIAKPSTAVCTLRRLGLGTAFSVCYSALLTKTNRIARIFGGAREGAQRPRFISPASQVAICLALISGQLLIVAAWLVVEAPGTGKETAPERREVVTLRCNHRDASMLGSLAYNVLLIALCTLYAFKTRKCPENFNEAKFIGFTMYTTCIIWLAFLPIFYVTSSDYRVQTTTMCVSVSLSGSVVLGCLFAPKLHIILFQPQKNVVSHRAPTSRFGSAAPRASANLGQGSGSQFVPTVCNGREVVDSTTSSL
In short: (§2)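 HEK293-GIRK cells expressing rat mGlu2, 3, 4, 6, 7 or 8, 15000 cells/well. Vehicle or 10 µM compound added, then 140 s later a glutamate CRC (L-AP4 for mGlu7) in thallium buffer (12 mM thallium sulfate, 10 mM HEPES). Thallium flux through GIRK read by fluorescence.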

[5] = target: Metabotropic glutamate receptor 7 (Rattus norvegicus, UniProt P35400); experiment: Positive allosteric modulator activity at rat mGlu7 receptor expressed in HEK293 cells assessed as L-AP4-induced GIRK channel-mediated thallium flux treated 140s prior to L-AP4 challenge by fluorescence analysis; format: cell-based; in short: as §2
Chain of Metabotropic glutamate receptor 7 (P35400 whole entry): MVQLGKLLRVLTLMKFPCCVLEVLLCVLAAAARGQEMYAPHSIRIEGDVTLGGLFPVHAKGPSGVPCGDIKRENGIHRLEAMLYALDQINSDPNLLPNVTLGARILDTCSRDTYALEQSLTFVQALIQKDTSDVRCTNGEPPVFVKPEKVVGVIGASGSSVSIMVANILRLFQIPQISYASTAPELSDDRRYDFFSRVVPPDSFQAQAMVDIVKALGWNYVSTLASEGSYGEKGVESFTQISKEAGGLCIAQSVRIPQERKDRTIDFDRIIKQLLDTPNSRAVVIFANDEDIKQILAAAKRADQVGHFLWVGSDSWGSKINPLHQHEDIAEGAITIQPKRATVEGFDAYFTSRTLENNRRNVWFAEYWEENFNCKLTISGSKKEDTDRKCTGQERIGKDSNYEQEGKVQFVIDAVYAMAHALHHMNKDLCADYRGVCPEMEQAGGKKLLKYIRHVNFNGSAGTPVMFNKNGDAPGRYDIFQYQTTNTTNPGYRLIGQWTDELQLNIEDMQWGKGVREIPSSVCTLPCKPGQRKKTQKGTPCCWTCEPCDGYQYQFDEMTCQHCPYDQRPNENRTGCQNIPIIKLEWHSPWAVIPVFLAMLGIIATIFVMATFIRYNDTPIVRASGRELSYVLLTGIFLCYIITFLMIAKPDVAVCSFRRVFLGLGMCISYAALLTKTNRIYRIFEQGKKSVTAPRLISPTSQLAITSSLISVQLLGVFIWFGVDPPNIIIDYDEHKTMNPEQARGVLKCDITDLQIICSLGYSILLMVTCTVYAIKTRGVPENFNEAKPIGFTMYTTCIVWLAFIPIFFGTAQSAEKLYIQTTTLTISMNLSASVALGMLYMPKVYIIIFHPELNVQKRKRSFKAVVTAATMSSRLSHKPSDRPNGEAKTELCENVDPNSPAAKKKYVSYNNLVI

[6] = Retention time of the compound by LCMS analysis; format: physicochemical
[7] = Cmax in Sprague-Dawley rat at 10 mg/kg, po; format: ADME, organism-based; parameters: dose 10 mg/kg, route oral; conditions: in vivo
Rattus norvegicus [8] = experiment: Toxicity in Sprague-Dawley rat assessed as somatomotor nervous system deficit at 100 mg/kg, po measured up to 4 hrs by irwin neurological test; format: organism-based; parameters: dose 100 mg/kg, route oral; conditions: in vivo
In short: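 Male Sprague–Dawley rats (250–300 g) scored at baseline, then given vehicle (20% HP-β-CD) or 100 mg/kg po (n = 6 each). Modified Irwin battery repeated at 30 min, 1 h and 4 h; each end point scored 0, 1 or 2; significance taken at p ≤ 0.05.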

[9] = target: Metabotropic glutamate receptor 4 (Rattus norvegicus, UniProt P31423); experiment: Positive allosteric modulator activity at rat mGlu4 receptor expressed in HEK293 cells assessed as glutamate-induced GIRK channel-mediated thallium flux treated 140s prior to gluatamate challenge by fluorescence analysis; format: cell-based; in short: as §2
Chain of Metabotropic glutamate receptor 4 (P31423 whole entry): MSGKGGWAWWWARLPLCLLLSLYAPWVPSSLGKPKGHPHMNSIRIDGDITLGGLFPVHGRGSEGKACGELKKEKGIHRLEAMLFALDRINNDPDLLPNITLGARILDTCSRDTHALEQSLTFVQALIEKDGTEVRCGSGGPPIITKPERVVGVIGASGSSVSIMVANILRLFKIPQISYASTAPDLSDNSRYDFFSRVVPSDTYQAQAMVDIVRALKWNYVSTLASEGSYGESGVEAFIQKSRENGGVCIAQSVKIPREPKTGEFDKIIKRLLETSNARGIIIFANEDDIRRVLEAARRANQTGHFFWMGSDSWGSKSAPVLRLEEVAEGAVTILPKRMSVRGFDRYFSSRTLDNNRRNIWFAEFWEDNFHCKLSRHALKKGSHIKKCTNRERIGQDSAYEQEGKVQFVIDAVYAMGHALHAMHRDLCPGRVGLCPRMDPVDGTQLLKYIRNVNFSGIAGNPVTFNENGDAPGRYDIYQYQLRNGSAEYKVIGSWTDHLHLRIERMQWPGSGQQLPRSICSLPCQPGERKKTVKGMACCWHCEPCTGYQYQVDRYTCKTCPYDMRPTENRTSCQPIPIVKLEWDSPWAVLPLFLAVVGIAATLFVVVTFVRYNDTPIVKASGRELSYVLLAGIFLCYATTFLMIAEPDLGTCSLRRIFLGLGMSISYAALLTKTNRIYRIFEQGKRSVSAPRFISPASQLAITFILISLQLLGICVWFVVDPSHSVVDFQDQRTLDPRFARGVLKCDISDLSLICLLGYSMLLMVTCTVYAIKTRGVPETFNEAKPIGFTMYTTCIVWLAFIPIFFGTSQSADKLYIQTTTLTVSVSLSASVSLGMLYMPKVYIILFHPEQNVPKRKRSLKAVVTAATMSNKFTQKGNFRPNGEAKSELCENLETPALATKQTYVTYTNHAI

Plasma [10] = experiment: Fraction unbound in rat plasma; format: ADME, cell-free
[11] = Tmax in Sprague-Dawley rat at 10 mg/kg, po; format: ADME, organism-based; parameters: dose 10 mg/kg, route oral; conditions: in vivo
[12] = Ratio of unbound drug level in brain to plasma in rat; format: ADME, cell-free
In short: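 Kp,uu derived from the in vivo brain:plasma ratio and in vitro rat fu,plasma/fu,brain, with the binding values from rat plasma protein and rat brain homogenate binding experiments.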

[13] = Kinetic solubility of the compound in buffer at pH 2; format: physicochemical
In short: (§3)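 Kinetic aqueous solubility measured in buffers at pH 2, 4 and 7.4.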

[14] = target: Metabotropic glutamate receptor 8 (Rattus norvegicus, UniProt P70579); experiment: Positive allosteric modulator activity at rat mGlu8 receptor expressed in HEK293 cells assessed as glutamate-induced GIRK channel-mediated thallium flux treated 140s prior to glutamate challenge by fluorescence analysis; format: cell-based; in short: as §2
[15] = target: Metabotropic glutamate receptor 5 (Rattus norvegicus, UniProt P31424); experiment: Positive allosteric modulator activity at rat mGlu5 receptor expressed in HEK293 cells assessed as potentiation of glutamate-induced calcium mobilization by fluorescence assay; format: functional, cell-based; conditions: read-out: EC50
In short: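 HEK293 cells stably expressing rat mGlu5, 15000 cells/well, grown overnight, loaded with 1 µM Fluo-4AM for 50 min at 37 °C in HBSS/20 mM HEPES/2.5 mM probenecid pH 7.4. Compound added, then an EC20 of glutamate 140 s later and an EC80 90–120 s after that. Fluorescence over basal normalized to maximal glutamate response (100 µM glutamate); compound at up to 30 µM; ≥3 independent determinations.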

[16] = target: Metabotropic glutamate receptor 6 (Rattus norvegicus, UniProt P35349); experiment: Positive allosteric modulator activity at rat mGlu6 receptor expressed in HEK293 cells assessed as glutamate-induced GIRK channel-mediated thallium flux treated 140s prior to gluatamate challenge by fluorescence analysis; format: cell-based; in short: as §2
Chain of Metabotropic glutamate receptor 6 (P35349 whole entry): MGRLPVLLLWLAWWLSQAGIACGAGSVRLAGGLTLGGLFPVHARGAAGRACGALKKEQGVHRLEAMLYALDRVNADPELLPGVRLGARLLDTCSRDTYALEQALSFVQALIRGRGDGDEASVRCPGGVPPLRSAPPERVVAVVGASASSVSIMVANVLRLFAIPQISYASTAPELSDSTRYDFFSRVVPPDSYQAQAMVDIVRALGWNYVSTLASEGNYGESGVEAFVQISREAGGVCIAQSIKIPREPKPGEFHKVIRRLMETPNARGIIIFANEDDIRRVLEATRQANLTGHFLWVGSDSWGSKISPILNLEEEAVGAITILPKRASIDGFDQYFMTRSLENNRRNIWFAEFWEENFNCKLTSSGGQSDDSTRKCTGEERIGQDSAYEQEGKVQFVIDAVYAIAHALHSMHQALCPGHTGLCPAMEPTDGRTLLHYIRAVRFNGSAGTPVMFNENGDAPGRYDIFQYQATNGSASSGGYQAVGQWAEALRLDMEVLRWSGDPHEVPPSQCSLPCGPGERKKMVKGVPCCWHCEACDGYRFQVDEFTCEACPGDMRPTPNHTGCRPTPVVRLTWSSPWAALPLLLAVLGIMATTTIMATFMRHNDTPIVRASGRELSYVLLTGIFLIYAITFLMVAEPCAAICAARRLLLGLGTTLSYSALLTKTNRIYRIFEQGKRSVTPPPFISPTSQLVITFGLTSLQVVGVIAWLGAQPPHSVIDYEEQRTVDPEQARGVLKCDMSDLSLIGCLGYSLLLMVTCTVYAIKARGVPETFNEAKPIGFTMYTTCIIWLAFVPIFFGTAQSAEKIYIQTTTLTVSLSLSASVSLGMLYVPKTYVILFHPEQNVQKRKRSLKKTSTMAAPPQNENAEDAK

[17] = Drug uptake in Sprague-Dawley rat brain at 56.6 mg/kg, po after 1.5 hrs by LC-MS/MS analysis; format: ADME, organism-based; parameters: dose 56.6 mg/kg, route oral; conditions: read-out: Drug uptake
In short: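 Male Sprague–Dawley rats (250–375 g), fasted overnight, were dosed orally at 56.6 mg/kg in 20% HP-β-cyclodextrin (pH 6–7) during an amphetamine hyperlocomotion screen. Brain and plasma were taken at 1.5 h. Brain was homogenized in 70:30 2-propanol:water, and samples were diluted in acetonitrile with 50 nM carbamazepine internal standard. Analysis was C18 gradient LC-ESI-MS/MS against a standard curve.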

Rattus norvegicus [18] = experiment: AUC (0 to 24 hrs) in Sprague-Dawley rat plasma at 10 mg/kg, po; format: ADME, organism-based; parameters: time < 24 hr, dose 10 mg/kg, route oral; conditions: in vivo
Plasma [19] = experiment: Fraction unbound in human plasma; format: ADME, cell-free
Cytochrome P450 2D6 = Cytochrome P450 2D6 (Homo sapiens, UniProt P10635); experiment: Inhibition of CYP2D6 in human liver microsomes; format: ADME; in short: as §1
Chain of Cytochrome P450 2D6 (P10635 whole entry): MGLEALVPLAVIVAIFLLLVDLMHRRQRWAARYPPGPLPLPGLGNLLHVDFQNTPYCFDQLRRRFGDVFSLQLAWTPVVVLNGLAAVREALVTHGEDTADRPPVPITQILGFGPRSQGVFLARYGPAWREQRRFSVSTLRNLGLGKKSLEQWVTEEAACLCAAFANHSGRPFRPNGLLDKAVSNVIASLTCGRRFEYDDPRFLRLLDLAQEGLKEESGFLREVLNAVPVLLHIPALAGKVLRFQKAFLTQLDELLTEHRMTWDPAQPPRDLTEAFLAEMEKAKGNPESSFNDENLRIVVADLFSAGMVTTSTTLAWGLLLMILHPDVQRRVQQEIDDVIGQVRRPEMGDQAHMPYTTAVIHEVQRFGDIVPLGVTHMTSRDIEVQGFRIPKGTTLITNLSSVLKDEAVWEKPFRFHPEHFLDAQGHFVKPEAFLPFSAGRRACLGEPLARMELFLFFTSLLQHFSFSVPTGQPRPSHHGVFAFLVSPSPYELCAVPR

[20] = Kinetic solubility of the compound in buffer at pH 4; format: physicochemical; in short: as §3
[21] = Kinetic solubility of the compound in buffer at pH 7.4; format: physicochemical; in short: as §3
Rattus norvegicus [22] = experiment: Antipsychotic activity in Sprague-Dawley rat assessed as reversal of amphetamine-induced hyperlocomotion at 100 mg/kg, po administered for 30 mins prior to amphetamine challenge for 60 mins; format: functional
In short: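 Male Sprague–Dawley rats (250–375 g), food-deprived the evening before, were habituated 30 min in locomotor chambers. They were then dosed po with vehicle (20% HP-β-CD in water, pH 6–7, max 10 mL/kg) or test article, followed 30 min later by amphetamine 1 mg/kg sc, n = 6–8 per group. Photobeam breaks were counted per 5 min over 120 min. Percent reversal used t = 60–120 totals versus the vehicle + amphetamine group, reported as mean ± SE.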

Rattus norvegicus [23] = experiment: Antipsychotic activity in po dosed Sprague-Dawley rat assessed as reversal of amphetamine-induced hyperlocomotion administered for 30 mins prior to amphetamine challenge for 60 mins; format: functional, organism-based
In short: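 Male Sprague–Dawley rats (250–375 g), food-deprived overnight, habituated 30 min in locomotor chambers. Compound given po (3–100 mg/kg in 20% HP-β-CD, pH 6–7, ≤10 mL/kg) 30 min before amphetamine 1 mg/kg sc, then monitored 60 min (120 min total). Photobeam breaks over 60–120 min give percent reversal against the vehicle+amphetamine group, mean ± SE, n = 6–8.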

SMILES: O=C1NCCc2nc(OCc3cccc(F)c3)ccc21
- fraction unbound [1]: 0.02
- IC50 (Cytochrome P450 3A4): > 30 µM
- EC50 [2]: > 10 µM
- half-life [3]: 18 min
- EC50 [4]: > 10 µM
- EC50 [5]: > 10 µM
- Retention_time [6]: 0.736 min
- Cmax [7]: 3.36 µM
- Activity (Rattus norvegicus [8]): Non-toxic
- EC50 [9]: > 10 µM
- Fu (Plasma [10]): 0.034
- Tmax [11]: 30 min
- K(p,uu,brain) [12]: 1.1
- Kinetic_solubility [13]: 38 µM
- EC50 [14]: > 10 µM
- EC50 [15]: 0.225 µM
- EC50 [16]: > 10 µM
- concentration at 1.5 h [17]: 16.6 µM
- AUC (Rattus norvegicus [18]): 6.2 µM·h
- Fu (Plasma [19]): 0.047
- IC50 (Cytochrome P450 2D6): > 30 µM
- Kinetic_solubility [20]: 29 µM
- Kinetic_solubility [21]: 28 µM
- inhibition in vivo at 100 mg/kg (Rattus norvegicus [22]): 55%
- inhibition (Rattus norvegicus [23]): Dose-dependent effect
